# Experimental data published in ChEMBL document CHEMBL3046529, “Chiral gamma-aryl-1H-1,2,4-triazole derivatives as highly potential antifungal agents: Design, synthesis, structure, and in vitro fungicidal activities” (J Agric Food Chem, 2008).
# pEC50: −log10 of the molar value.
# Legend:
# Colletotrichum gossypii [1] = experiment: In vitro fungicidal activity against Colletotrichum gossypii assessed as mycelial growth inhibition at 100 mg/l at 26 degC after 48 hr by agar diffusion assay; assay type: functional; settings: read-out: GI
# How it was run: (§1)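 Compound is dissolved in DMF and added aseptically to autoclaved agar that has cooled to about 45-50 °C, giving 100 mg/L in the medium. Solvent never exceeds […]. Plain medium is the blank. A 5 mm mycelial plug, cut from the margin of an actively growing colony, goes in the plate centre. Three replicate plates are sealed and kept at 26 °C in darkness. Colony diameter is read at 48 h. Inhibition % = (control − treated diameter)/control diameter.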
# Dothiorella gregaria [2] = experiment: In vitro fungicidal activity against Dothiorella gregaria assessed as mycelial growth inhibition at 100 mg/l at 26 degC after 48 hr by agar diffusion assay; assay type: functional; settings: read-out: GI; how it was run: as §1
# Fusarium graminearum [3] = experiment: In vitro fungicidal activity against Fusarium graminearum assessed as mycelial growth inhibition at 100 mg/l at 26 degC after 48 hr by agar diffusion assay; assay type: functional; settings: read-out: GI; how it was run: as §1
# Botrytis cinerea [4] = experiment: In vitro fungicidal activity against Botryotinia fuckeliana assessed as mycelial growth inhibition at 100 mg/l at 26 degC after 48 hr by agar diffusion assay; assay type: functional; settings: read-out: GI; how it was run: as §1
# Rhizoctonia solani [5] = experiment: In vitro fungicidal activity against Rhizoctonia solani assessed as mycelial growth inhibition at 100 mg/l at 26 degC after 48 hr by agar diffusion assay; assay type: functional; settings: read-out: GI; how it was run: as §1
# Fusarium oxysporum [6] = experiment: In vitro fungicidal activity against Fusarium oxysporum assessed as mycelial growth inhibition at 100 mg/l at 26 degC after 48 hr by agar diffusion assay; assay type: functional; settings: read-out: GI; how it was run: as §1
# Colletotrichum gossypii [7] = experiment: In vitro fungicidal activity against Colletotrichum gossypii assessed as mycelial growth inhibition at 26 degC after 48 hr by agar diffusion assay; assay type: functional, organism-based
# Dothiorella gregaria [8] = experiment: In vitro fungicidal activity against Dothiorella gregaria assessed as mycelial growth inhibition at 26 degC after 48 hr by agar diffusion assay; assay type: functional, organism-based
# Fusarium graminearum [9] = experiment: In vitro fungicidal activity against Fusarium graminearum assessed as mycelial growth inhibition at 26 degC after 48 hr by agar diffusion assay; assay type: functional, organism-based
# Botrytis cinerea [10] = experiment: In vitro fungicidal activity against Botryotinia fuckeliana assessed as mycelial growth inhibition at 26 degC after 48 hr by agar diffusion assay; assay type: functional, organism-based
# Rhizoctonia solani [11] = experiment: In vitro fungicidal activity against Rhizoctonia solani assessed as mycelial growth inhibition at 26 degC after 48 hr by agar diffusion assay; assay type: functional, organism-based
# Fusarium oxysporum [12] = experiment: In vitro fungicidal activity against Fusarium oxysporum assessed as mycelial growth inhibition at 26 degC after 48 hr by agar diffusion assay; assay type: functional, organism-based
# Colletotrichum gossypii [13] = experiment: In vitro fungicidal activity against Colletotrichum gossypii assessed as mycelial growth inhibition at 50 mg/l at 26 degC after 48 hr by agar diffusion assay; assay type: functional; settings: read-out: GI
# Dothiorella gregaria [14] = experiment: In vitro fungicidal activity against Dothiorella gregaria assessed as mycelial growth inhibition at 50 mg/l at 26 degC after 48 hr by agar diffusion assay; assay type: functional; settings: read-out: GI
# Fusarium graminearum [15] = experiment: In vitro fungicidal activity against Fusarium graminearum assessed as mycelial growth inhibition at 50 mg/l at 26 degC after 48 hr by agar diffusion assay; assay type: functional; settings: read-out: GI
# Botrytis cinerea [16] = experiment: In vitro fungicidal activity against Botryotinia fuckeliana assessed as mycelial growth inhibition at 50 mg/l at 26 degC after 48 hr by agar diffusion assay; assay type: functional; settings: read-out: GI
# Rhizoctonia solani [17] = experiment: In vitro fungicidal activity against Rhizoctonia solani assessed as mycelial growth inhibition at 50 mg/l at 26 degC after 48 hr by agar diffusion assay; assay type: functional; settings: read-out: GI
# Fusarium oxysporum [18] = experiment: In vitro fungicidal activity against Fusarium oxysporum assessed as mycelial growth inhibition at 50 mg/l at 26 degC after 48 hr by agar diffusion assay; assay type: functional; settings: read-out: GI
SMILES,inhibition of growth at 100 µg/mL (Colletotrichum gossypii [1]),inhibition of growth at 100 µg/mL (Dothiorella gregaria [2]),inhibition of growth at 100 µg/mL (Fusarium graminearum [3]),inhibition of growth at 100 µg/mL (Botrytis cinerea [4]),inhibition of growth at 100 µg/mL (Rhizoctonia solani [5]),inhibition of growth at 100 µg/mL (Fusarium oxysporum [6]),pEC50 (Colletotrichum gossypii [7]),pEC50 (Dothiorella gregaria [8]),pEC50 (Fusarium graminearum [9]),pEC50 (Botrytis cinerea [10]),pEC50 (Rhizoctonia solani [11]),pEC50 (Fusarium oxysporum [12]),inhibition of growth at 50 µg/mL (Colletotrichum gossypii [13]),inhibition of growth at 50 µg/mL (Dothiorella gregaria [14]),inhibition of growth at 50 µg/mL (Fusarium graminearum [15]),inhibition of growth at 50 µg/mL (Botrytis cinerea [16]),inhibition of growth at 50 µg/mL (Rhizoctonia solani [17]),inhibition of growth at 50 µg/mL (Fusarium oxysporum [18])
CC[C@H](CCn1cncn1)c1ccccc1,70%,81%,60%,52%,80%,60%,–,–,–,–,–,–,–,–,–,–,–,–
CC[C@@H](CCn1cncn1)c1ccccc1,50%,60%,63%,52%,75%,55%,–,–,–,–,–,–,–,–,–,–,–,–
CC[C@H](CCn1cncn1)c1ccc(F)cc1,78%,82%,63%,36%,82%,50%,–,–,–,–,–,–,–,–,–,–,–,–
CC[C@@H](CCn1cncn1)c1ccc(F)cc1,65%,75%,56%,52%,85%,60%,–,–,–,–,–,–,–,–,–,–,–,–
CC[C@H](CCn1cncn1)c1ccc(Cl)cc1,97%,93%,76%,94%,85%,91%,–,–,–,–,–,–,–,–,–,–,–,–
CC[C@@H](CCn1cncn1)c1ccc(Cl)cc1,85%,80%,73%,84%,83%,80%,–,–,–,–,–,–,–,–,–,–,–,–
CC[C@H](CCn1cncn1)c1ccc(OC)cc1,55%,82%,66%,30%,60%,65%,–,–,–,–,–,–,–,–,–,–,–,–
CC[C@@H](CCn1cncn1)c1ccc(OC)cc1,50%,45%,42%,30%,73%,40%,–,–,–,–,–,–,–,–,–,–,–,–
CCC[C@H](CCn1cncn1)c1ccccc1,92%,100%,83%,98%,97%,80%,–,–,–,–,–,–,–,–,–,–,–,–
CCC[C@@H](CCn1cncn1)c1ccccc1,75%,67%,52%,44%,78%,55%,–,–,–,–,–,–,–,–,–,–,–,–
CCC[C@H](CCn1cncn1)c1ccc(F)cc1,95%,100%,85%,71%,90%,82%,–,–,–,–,–,–,–,–,–,–,–,–
CCC[C@@H](CCn1cncn1)c1ccc(F)cc1,90%,83%,83%,94%,86%,73%,–,–,–,–,–,–,–,–,–,–,–,–
CCC[C@H](CCn1cncn1)c1ccc(OC)cc1,80%,90%,66%,60%,78%,90%,–,–,–,–,–,–,–,–,–,–,–,–
CCC[C@@H](CCn1cncn1)c1ccc(OC)cc1,90%,93%,76%,92%,90%,75%,–,–,–,–,–,–,–,–,–,–,–,–
CCCC[C@H](CCn1cncn1)c1ccccc1,87%,100%,71%,91%,90%,66%,–,–,–,–,–,–,–,–,–,–,–,–
CCCC[C@@H](CCn1cncn1)c1ccccc1,82%,96%,71%,91%,87%,74%,–,–,–,–,–,–,–,–,–,–,–,–
CCCC[C@H](CCn1cncn1)c1ccc(F)cc1,100%,100%,95%,100%,100%,100%,4.21,4.82,4.18,4.21,4.44,3.95,100%,100%,89%,100%,99%,99%
CCCC[C@@H](CCn1cncn1)c1ccc(F)cc1,95%,97%,83%,96%,100%,96%,4.20,4.10,3.98,4.25,4.31,3.96,85%,71%,70%,81%,88%,88%
CCCC[C@H](CCn1cncn1)c1ccc(Cl)cc1,85%,100%,73%,88%,91%,82%,–,–,–,–,–,–,–,–,–,–,–,–
CCCC[C@@H](CCn1cncn1)c1ccc(Cl)cc1,85%,97%,69%,94%,84%,78%,–,–,–,–,–,–,–,–,–,–,–,–
CC(C)(C)C(=O)C(Oc1ccc(Cl)cc1)n1cncn1 (configuration not stated) [TRIADIMEFON],100%,71%,76%,96%,100%,97%,4.72,3.50,3.79,4.39,4.85,4.40,97%,14%,59%,78%,91%,91%
